From ChEMBL document CHEMBL4368914, “Tricyclic Indazoles-A Novel Class of Selective Estrogen Receptor Degrader Antagonists” (J Med Chem, 2019)

Legend:
[1] = target: T1, Estrogen receptor (Homo sapiens, UniProt P03372); test: Binding affinity to recombinant human GST-tagged ERalpha LBD expressed in baculovirus-infected insect cells by lantha screen assay
T1 sequence (P03372 whole entry): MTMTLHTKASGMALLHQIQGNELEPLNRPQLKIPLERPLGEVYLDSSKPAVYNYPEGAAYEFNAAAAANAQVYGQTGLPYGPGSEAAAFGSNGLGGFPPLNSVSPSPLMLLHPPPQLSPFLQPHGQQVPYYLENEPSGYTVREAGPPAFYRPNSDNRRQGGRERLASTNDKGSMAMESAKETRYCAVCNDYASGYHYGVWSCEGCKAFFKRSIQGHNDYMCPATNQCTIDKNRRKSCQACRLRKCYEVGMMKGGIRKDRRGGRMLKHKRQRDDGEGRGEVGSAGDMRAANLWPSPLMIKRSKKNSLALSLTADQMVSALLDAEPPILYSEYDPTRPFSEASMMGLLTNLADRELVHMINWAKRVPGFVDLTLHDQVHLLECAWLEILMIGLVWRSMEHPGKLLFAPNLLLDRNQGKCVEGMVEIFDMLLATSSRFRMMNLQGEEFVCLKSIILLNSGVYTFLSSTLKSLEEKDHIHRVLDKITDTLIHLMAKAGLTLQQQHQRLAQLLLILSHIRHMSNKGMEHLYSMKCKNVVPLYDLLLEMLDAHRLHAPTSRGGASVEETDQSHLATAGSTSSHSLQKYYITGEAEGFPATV

[2] = Fraction unbound in 10% human plasma by equilibrium dialysis; format: ADME, cell-free; settings: 10% plasma
Procedure, shortened: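 Equilibrium dialysis from DMSO stock in 10% plasma, either Alderley Park Han Wistar rat plasma or human plasma.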

[3] = Intrinsic clearance in human hepatocytes assessed per million cells; format: ADME, cell-based, Hepatocyte; settings: read-out: CLH
Procedure, shortened: (§1)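 Rate of metabolism (µl/min/10⁶ cells) measured from DMSO stock in isolated hepatocytes diluted to 1x10⁶ cells/mL.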

[4] = Apparent permeability in human Caco2 cells at 10 uM; format: ADME, cell-based; settings: Caco-2
Procedure, shortened: (§2)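 Compound at 10 μM incubated on cultured Caco-2 or MDCK cells. Permeability was measured apical-to-basolateral and basolateral-to-apical, and efflux ratio was taken as (B to A)/(A to B).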

[5] = Efflux ratio of apparent permeability in human Caco2 cells at 10 uM; format: ADME, cell-based; settings: Caco-2; procedure, shortened: as §2
[6] = Apparent permeability in MDCK cells at 10 uM; format: ADME, cell-based, Canis lupus familiaris; settings: dog; procedure, shortened: as §2
[7] = Efflux ratio of apparent permeability in MDCK cells at 10 uM; format: ADME, cell-based, Canis lupus familiaris; settings: dog; procedure, shortened: as §2
[8] = Fraction unbound in dog plasma by equilibrium dialysis; format: ADME, cell-free, Canis lupus familiaris
[9] = Clearance in rat at 0.5 mg/kg, iv or 1 mg/kg, po; format: ADME, organism-based; settings: in vivo
Procedure, shortened: (§3)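 Single IV dose of 0.5 mg/kg and oral dose of 1 mg/kg in rat and dog. Both routes were formulated in 5% DMSO:95% hydroxypropyl β-cyclodextrin (30% w/v), at 1 mL/kg IV and 4 mL/kg PO.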

[10] = Clearance in dog at 0.5 mg/kg, iv or 1 mg/kg, po; format: ADME, organism-based, Canis lupus familiaris; settings: in vivo; procedure, shortened: as §3
[11] = Volume of distribution at steady state in rat at 0.5 mg/kg, iv or 1 mg/kg, po; format: ADME, organism-based; settings: in vivo, read-out: Vdss; procedure, shortened: as §3
[12] = Volume of distribution at steady state in dog at 0.5 mg/kg, iv or 1 mg/kg, po; format: ADME, organism-based, Canis lupus familiaris; settings: in vivo, read-out: Vdss; procedure, shortened: as §3
[13] = Half life in rat at 0.5 mg/kg, iv or 1 mg/kg, po; format: ADME, organism-based; settings: in vivo; procedure, shortened: as §3
[14] = Oral bioavailability in rat at 1 mg/kg; format: ADME, organism-based; settings: in vivo; procedure, shortened: as §3
[15] = AUC in dog at 1 mg/kg, po; format: ADME, organism-based, Canis lupus familiaris; settings: in vivo; procedure, shortened: as §3
[16] = target: T1, Estrogen receptor; test: Induction of ERalpha degradation in human MCF7 cells assessed as reduction in ERalpha protein expression after 5 hrs in presence of […] tamoxifen by formaldehyde-staining based assay; format: cell-based
[17] = tested on: Mus musculus; test: In vivo antagonist activity at ERalpha in tumor of human MCF7 cells xenografted in po dosed SCID CB17 mouse assessed as reduction in PR levels administered once daily for 3 days measured after 24 hrs post last dose by Western blot analysis; format: functional, organism-based
Procedure, shortened: (§4)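 Male SCID mice carried a 0.5 mg/21 day s.c. estrogen pellet, with 5x10^6 MCF-7 cells implanted s.c. in the hind flank 24 h later. Groups of 5 were randomised at 0.5–0.8 cm³ and gavaged once daily for 3 d in PEG400/Captisol/water vehicle at 10 ml/kg. Tumours were taken 24 h post-dose, and PR was read by Western blot normalized to vinculin.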

[18] = tested on: Mus musculus; test: In vivo antagonist activity at ERalpha in tumor of human MCF7 cells xenografted in SCID CB17 mouse assessed as reduction in normalized PR levels at 50 mg/kg, po administered once daily for 3 days measured after 24 hrs post last dose by Western blot analysis relative to control; format: functional; design: scale not given: the % may be the effect or the level left; procedure, shortened: as §4
[19] = target: Cytochrome P450 2C9 (Homo sapiens, UniProt P11712); test: Inhibition of CYP2C9 in human liver microsomes; format: ADME
Procedure, shortened: (§5)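 High-throughput human liver microsome assay across a panel of five CYP isoforms, giving IC50.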

[20] = target: T2, Cytochrome P450 1A2 (Homo sapiens, UniProt P05177); test: Inhibition of CYP1A2 in human liver microsomes; format: ADME; procedure, shortened: as §5
T2 sequence (P05177 whole entry): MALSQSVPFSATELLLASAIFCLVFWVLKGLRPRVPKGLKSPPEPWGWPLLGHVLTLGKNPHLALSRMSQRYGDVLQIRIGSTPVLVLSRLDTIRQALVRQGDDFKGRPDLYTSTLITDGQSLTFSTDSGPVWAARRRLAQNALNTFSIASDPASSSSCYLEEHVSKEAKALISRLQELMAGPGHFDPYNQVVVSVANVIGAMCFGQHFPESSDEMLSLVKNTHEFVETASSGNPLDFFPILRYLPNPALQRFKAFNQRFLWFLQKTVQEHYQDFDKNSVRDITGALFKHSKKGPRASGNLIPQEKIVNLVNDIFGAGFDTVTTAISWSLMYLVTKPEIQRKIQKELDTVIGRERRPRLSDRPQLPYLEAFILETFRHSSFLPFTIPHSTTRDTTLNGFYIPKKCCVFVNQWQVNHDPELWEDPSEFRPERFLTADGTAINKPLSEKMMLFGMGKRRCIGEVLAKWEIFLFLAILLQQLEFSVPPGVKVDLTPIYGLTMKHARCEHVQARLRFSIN

[21] = target: Cytochrome P450 2D6 (Homo sapiens, UniProt P10635); test: Inhibition of CYP2D6 in human liver microsomes; format: ADME; procedure, shortened: as §5
[22] = Stability in pH 7.4 deuterated buffer by 1H NMR spectroscopy; format: physicochemical
Procedure, shortened: (§6)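 Compound diluted from a 25 mM DMSO-d6 stock to a final 1 mM in each deuterated buffer. Followed by ¹H NMR (500 MHz, water suppression, 64 scans) and LC-MS at 0, 24, 72 and 192 h (8 days).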

[23] = Stability in pH 1 deuterated buffer assessed as compound remaining after 8 days by 1H NMR spectroscopy; format: physicochemical; settings: pH 4 deuterated buffer, in the assay text read “pH 4” for “pH 1”, read-out: Stability; procedure, shortened: as §6
[24] = Intrinsic clearance in dog hepatocytes assessed per million cells; format: ADME, cell-based, Canis lupus familiaris, Hepatocyte; settings: read-out: CLH; procedure, shortened: as §1
[25] = Toxicity in SCID CB17 mouse xenografted with human MCF7 cells at 20 mg/kg, po administered once daily and measured on day 20 of dosing; settings: in vivo, 20 d

Sequence of Cytochrome P450 2C9 (P11712 whole entry, canonical isoform): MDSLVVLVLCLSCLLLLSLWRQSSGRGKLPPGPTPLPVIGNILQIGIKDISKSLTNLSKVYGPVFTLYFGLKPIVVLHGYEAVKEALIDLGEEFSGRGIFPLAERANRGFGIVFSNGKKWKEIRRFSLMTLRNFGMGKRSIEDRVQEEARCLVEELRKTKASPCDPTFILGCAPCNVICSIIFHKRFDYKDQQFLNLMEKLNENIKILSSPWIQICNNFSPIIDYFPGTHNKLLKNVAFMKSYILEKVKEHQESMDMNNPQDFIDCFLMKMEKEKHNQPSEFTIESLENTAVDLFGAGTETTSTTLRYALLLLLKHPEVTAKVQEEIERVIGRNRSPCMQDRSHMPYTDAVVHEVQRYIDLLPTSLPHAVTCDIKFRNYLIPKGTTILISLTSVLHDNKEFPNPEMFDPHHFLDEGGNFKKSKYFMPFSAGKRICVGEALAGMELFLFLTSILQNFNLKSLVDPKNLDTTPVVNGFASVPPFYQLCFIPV
Sequence of Cytochrome P450 2D6 (P10635 whole entry): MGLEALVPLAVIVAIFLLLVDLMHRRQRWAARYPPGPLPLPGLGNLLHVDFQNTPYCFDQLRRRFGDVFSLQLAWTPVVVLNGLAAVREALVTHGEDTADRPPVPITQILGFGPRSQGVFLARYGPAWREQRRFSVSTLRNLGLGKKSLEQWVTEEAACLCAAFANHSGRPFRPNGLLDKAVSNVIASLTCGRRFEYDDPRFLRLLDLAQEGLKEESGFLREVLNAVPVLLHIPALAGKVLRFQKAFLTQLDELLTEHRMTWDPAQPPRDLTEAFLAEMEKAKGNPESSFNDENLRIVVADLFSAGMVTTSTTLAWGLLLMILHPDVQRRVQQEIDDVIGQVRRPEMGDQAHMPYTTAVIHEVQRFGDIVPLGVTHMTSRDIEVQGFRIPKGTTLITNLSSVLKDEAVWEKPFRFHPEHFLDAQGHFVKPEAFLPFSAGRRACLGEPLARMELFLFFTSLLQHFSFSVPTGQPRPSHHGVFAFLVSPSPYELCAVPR

With `C[C@@H]1Cc2c(ccc3[nH]ncc23)[C@@H](c2c(F)cc(/C=C/C(=O)O)cc2F)N1CC(C)(C)F` the IC50 [1] was 0.000316 µM, the fraction unbound [2] was 0.0058 and the hepatocyte CLint [3] was 17 µL/min/1e6 cells. It also gave a Papp at 10 µM [4] of 6.9 ×10⁻⁶ cm/s, an efflux ratio at 10 µM [5] of 1.4 and a Papp at 10 µM [6] of 11 ×10⁻⁶ cm/s. For the same compound, the efflux ratio at 10 µM [7] was 0.6, the fraction unbound [8] was 0.0032 and the clearance [9] was 23 mL/min/kg. For the same compound, the clearance [10] was 5.9 mL/min/kg, the Vd [11] was 1.6 L/kg and the Vd [12] was 0.58 L/kg. For the same compound, the half-life [13] was 1.2 h, the bioavailability [14] was 31% and the AUC [15] was 3.2 µM·h. The IC50 [16] was 0.00794 µM, the Activity [17] was “Dose-dependent effect” and the Activity [18] was 93%. For the same compound, the IC50 [19] was 2.5 µM, the IC50 [20] was over 30 µM and the IC50 [21] was over 30 µM. For the same compound, the Stability [22] was “Stable”, the remaining at 192 h [23] was 58% and the hepatocyte CLint [24] was 17 µL/min/1e6 cells. For the same compound, the Activity [25] was “Non-Toxic”.
